From ChEMBL document CHEMBL2439948, “Discovery of DF-461, a Potent Squalene Synthase Inhibitor” (ACS Med Chem Lett, 2013)
The source made the active and inactive calls. No cut-off for these calls is given here.

What was measured:
[1] = system: Rattus norvegicus; experiment: Inhibition of cholesterol synthesis in po dosed Wistar rat administered as single dose prior to [14C]mevalonolactone injection measured after 7 hrs by liquid scintillation counting; format: functional
[2] = system: marmosets; experiment: Reduction in triglyceride level in marmosets at 30 mg/kg/day, po for 7 days; format: functional, Callitrichinae sp.; parameters: scale not given: the % may be the effect or the level left
Summary of the method: (§1)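 Marmosets dosed orally at 30 mg/kg/day for 7 days. Plasma total, non-HDL and HDL cholesterol and triglyceride reported as mean percentage change from each animal's initial values (n = 7, 8). Significance was tested against initial values.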

[3] = system: marmosets; experiment: Reduction in HDL cholesterol level in marmosets at 30 mg/kg/day, po for 7 days; format: functional, Callitrichinae sp.; parameters: scale not given: the % may be the effect or the level left; summary of the method: as §1
[4] = system: marmosets; experiment: Reduction in non-HDL cholesterol level in marmosets at 30 mg/kg/day, po for 7 days; format: functional, Callitrichinae sp.; parameters: scale not given: the % may be the effect or the level left; summary of the method: as §1
[5] = system: marmosets; experiment: Reduction in total cholesterol level in marmosets at 30 mg/kg/day, po for 7 days; format: functional, Callitrichinae sp.; parameters: scale not given: the % may be the effect or the level left; summary of the method: as §1
[6] = system: Rattus norvegicus; experiment: Inhibition of cholesterol synthesis in Wistar rat at 1 mg/kg, po administered as single dose prior to [14C]mevalonolactone injection measured after 7 hrs by liquid scintillation counting; format: functional
Summary of the method: (§2)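 Rats given a single oral dose of 1 mg/kg; hepatic cholesterol synthesis inhibition (%) determined at 1, 4 and 7 h after dosing.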

[7] = system: Rattus norvegicus; experiment: Inhibition of cholesterol synthesis in Wistar rat at 1 mg/kg, po administered as single dose prior to [14C]mevalonolactone injection measured after 4 hrs by liquid scintillation counting; format: functional; summary of the method: as §2
[8] = system: Rattus norvegicus; experiment: Inhibition of cholesterol synthesis in Wistar rat at 1 mg/kg, po administered as single dose prior to [14C]mevalonolactone injection measured after 1 hr by liquid scintillation counting; format: functional; summary of the method: as §2
[9] = system: Hepatocyte; experiment: Inhibition of cholesterol synthesis in rat hepatocytes assessed as formation of cholesterol using [14C]mevalonolactone as substrate after 1 hr by liquid scintillation counting; format: functional, cell-based
[10] = target: T1, Squalene synthase (Rattus norvegicus, UniProt Q02769); experiment: Inhibition of rat hepatic microsomal squalene synthase using [3H]FPP as substrate after by scintillation spectrophotometry
T1 sequence (Q02769 whole entry): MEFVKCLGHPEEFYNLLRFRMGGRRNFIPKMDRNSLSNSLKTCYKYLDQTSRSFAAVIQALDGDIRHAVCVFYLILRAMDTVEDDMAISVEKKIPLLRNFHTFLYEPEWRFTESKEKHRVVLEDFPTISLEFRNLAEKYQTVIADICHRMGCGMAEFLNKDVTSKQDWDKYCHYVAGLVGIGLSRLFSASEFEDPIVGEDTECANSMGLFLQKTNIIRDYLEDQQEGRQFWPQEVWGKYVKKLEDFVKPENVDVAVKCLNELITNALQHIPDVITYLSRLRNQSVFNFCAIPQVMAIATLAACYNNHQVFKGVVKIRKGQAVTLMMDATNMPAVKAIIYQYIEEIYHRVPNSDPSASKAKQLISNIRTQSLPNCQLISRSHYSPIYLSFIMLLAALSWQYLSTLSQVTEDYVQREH

[11] = system: Rattus norvegicus; experiment: Inhibition of cholesterol synthesis in Wistar rat at 3 mg/kg, po in presence of [14C]acetic acid; format: functional, organism-based; parameters: dose 3 mg/kg
Summary of the method: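 Rats given a single 3 mg/kg oral dose; hepatic cholesterol synthesis inhibition expressed as % at 1 h post-dose.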

[12] = Lipophilicity, log D of the compound at pH 7.4; format: physicochemical; conditions: buffer
[13] = system: Rattus norvegicus; experiment: Inhibition of cholesterol synthesis in Wistar rat at 3 mg/kg, po administered as single dose prior to [14C]mevalonolactone injection measured after 1 hr by liquid scintillation counting
[14] = system: Rattus norvegicus; experiment: Drug uptake in rats liver assessed per gram of tissue at 3 mg/kg, po administered as single dose measured at 1 hr
[15] = system: Rattus norvegicus; experiment: Partition co-efficient, Kp in rats liver assessed per gram of tissue at 3 mg/kg, po administered as single dose measured at 1 hr

| SMILES | IC50 [10] | logD [12] | concentration at 1 h [14] | Kp at 1 h [15] | ED50 [1] | Activity [2] | Activity [3] | Activity [4] | Activity [5] | inhibition in vivo at 1 mg/kg [6] | inhibition in vivo at 1 mg/kg [7] | inhibition in vivo at 1 mg/kg [8] | IC50 [9] | inhibition [11] | inhibition in vivo at 3 mg/kg [13] |
| --- | --- | --- | --- | --- | --- | --- | --- | --- | --- | --- | --- | --- | --- | --- | --- |
| COc1cccc([C@H]2O[C@H](CC(=O)N3CCC(CC(=O)O)CC3)C(=O)N(CC(C)(C)COC(C)=O)c3ccc(Cl)cc32)c1OC [LAPAQUISTAT ACETATE] |  |  |  |  | 3.8 mg/kg | 25% | 10% | 19% | 17% |  |  |  |  |  |  |
| CC(C)c1c(C(=O)Nc2ccccc2)c(-c2ccccc2)c(-c2ccc(F)cc2)n1CC[C@@H](O)C[C@@H](O)CC(=O)O |  |  |  |  |  |  |  |  |  |  |  |  |  | Active |  |
| COc1cccc([C@H]2O[C@H](CCn3cc(C(=O)O)cn3)c3nnc(C)n3-c3ccc(Cl)cc32)c1OC (relative stereo) | 36 nM | -0.4 |  |  |  |  |  |  |  |  |  |  | 290 nM |  | 30% |
| COc1cccc([C@H]2O[C@H](CC(=O)O)c3nnc(C(F)(F)F)n3-c3ccc(Cl)cc32)c1OC | 1.6 nM |  | 1040 ng/g | 66 |  | 29% | 3% | 44% | 29% | 45% | 78% | 88% | 38 nM |  |  |
| COc1cccc([C@H]2O[C@H](CCn3cc(C(=O)O)cn3)c3nnc(C(C)C)n3-c3ccc(Cl)cc32)c1OC (relative stereo) | 11 nM | 0.37 |  |  |  |  |  |  |  |  |  |  | 91 nM |  | 15% |
| COc1cccc([C@H]2O[C@H](CCn3cc(C(=O)O)cn3)c3nnc(C(F)(F)F)n3-c3ccc(Cl)cc32)c1OC (relative stereo) | 3.2 nM | 0.83 |  |  |  |  |  |  |  |  |  |  | 130 nM |  | 71% |
| COc1cccc([C@H]2O[C@H](CCn3cc(C(=O)O)cn3)c3nnc(CF)n3-c3ccc(Cl)cc32)c1OC (relative stereo) | 6 nM |  |  |  |  |  |  |  |  |  |  |  | 77 nM |  | 48% |

The next lines start with results.

| IC50 [10] | logD [12] | concentration at 1 h [14] | Kp at 1 h [15] | SMILES | ED50 [1] | Activity [2] | Activity [3] | Activity [4] | Activity [5] | inhibition in vivo at 1 mg/kg [6] | inhibition in vivo at 1 mg/kg [7] | inhibition in vivo at 1 mg/kg [8] | IC50 [9] | inhibition [11] | inhibition in vivo at 3 mg/kg [13] |
| --- | --- | --- | --- | --- | --- | --- | --- | --- | --- | --- | --- | --- | --- | --- | --- |
| 0.7 nM |  |  |  | COc1cccc([C@H]2O[C@H](CC(=O)O)c3nnc(C(F)(F)F)n3-c3ccc(Cl)cc32)c1OC(F)(F)F |  |  |  |  |  | 48% | 67% | 77% | 28 nM |  |  |
| 0.36 nM |  |  |  | CCc1c(OC)cccc1[C@H]1O[C@H](CC(=O)O)c2nnc(C(F)(F)F)n2-c2ccc(Cl)cc21 |  |  |  |  |  | 21% | 57% | 76% | 18 nM |  |  |
| 1.1 nM |  |  |  | COc1cccc([C@H]2O[C@H](CC(=O)O)c3nnc(C(F)(F)F)n3-c3ccc(Cl)cc32)c1Cl | 0.11 mg/kg | 24% | 16% | 53% | 39% | 55% | 77% | 93% | 19 nM | Active |  |
| 0.85 nM |  |  |  | COc1cccc([C@H]2O[C@H](CC(=O)O)c3nnc(C(F)(F)F)n3-c3ccc(Cl)cc32)c1C |  | 34% | 8% | 42% | 32% | 45% | 69% | 87% | 46 nM |  |  |
